Measured values: ChEMBL document CHEMBL3865827, “A novel class of ethacrynic acid derivatives as promising drug-like potent generation of anticancer agents with established mechanism of action” (Eur J Med Chem, 2016)
Activity calls are given as the source filed them. No cut-off for these calls is given here.

Assays:
[1] = Antiproliferative activity against human HL60 cells after 24 to 72 hrs by MTS assay; assay type: functional, cell-based; settings: HL-60
Procedure, shortened: (§1)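 Cells plated, then dosed 24 h later with compounds in DMSO (1% final; controls DMSO alone), exposed 24 or 72 h. Proliferation inhibition measured as previously reported (MTS/NADH reagent). IC50 from duplicate experiments over 0.5 nM–100 µM. KB grown in D-MEM with 10% fetal calf serum, penicillin, streptomycin, fungizone, 5% CO2; other lines in complete RPMI. EPC are quiescent Cyprinus carpio endothelial progenitor cells.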

KB [2] = assay: Selectivity index, ratio of IC50 for Cyprinus carpio EPC to IC50 for human KB cells
HL-60 [3] = assay: Selectivity index, ratio of IC50 for Cyprinus carpio EPC to IC50 for human HL60 cells
[4] = Antiproliferative activity against Cyprinus carpio EPC after 24 to 72 hrs by MTS assay
[5] = Antiproliferative activity against human KB cells after 24 to 72 hrs by MTS assay; assay type: functional, cell-based; procedure, shortened: as §1
HCT-116 = assay: Induction of necrosis in human HCT116 cells assessed as increase in LDH release at 7 uM after 24 to 48 hrs by fluorescence assay; assay type: functional, cell-based
[6] = Cell cycle arrest in human HL60 cells assessed as accumulation at G0/G1 phase at 2.5 uM after 24 hrs by propidium iodide-staining based FACS analysis (reference value: 43.5 %); assay type: functional; settings: HL-60
Procedure, shortened: (§2)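 HL60 cells, 25,000 per well, exposed 24 and 48 h to 2.5 µM compounds; controls DMSO (1% final). Propidium iodide staining, flow cytometry; fractions in sub-G1, G0/G1, S and G2/M quantified.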

[7] = Cell cycle arrest in human HL60 cells assessed as accumulation at G2/M phase at 2.5 uM after 48 hrs by propidium iodide-staining based FACS analysis (reference value: 2.2 %); assay type: functional; settings: HL-60; procedure, shortened: as §2
[8] = Cell cycle arrest in human HL60 cells assessed as accumulation at sub G1 phase at 2.5 uM after 48 hrs by propidium iodide-staining based FACS analysis (reference value: 1.4 %); assay type: functional; settings: HL-60; procedure, shortened: as §2
[9] = Cell cycle arrest in human HL60 cells assessed as accumulation at G2/M phase at 2.5 uM after 24 hrs by propidium iodide-staining based FACS analysis (reference value: 5.1 %); assay type: functional; settings: HL-60; procedure, shortened: as §2
MRC5 = assay: Induction of necrosis in human MRC5 SV2 cells assessed as increase in LDH release at 7 uM after 24 to 48 hrs by fluorescence assay; assay type: functional, cell-based
[10] = Cell cycle arrest in human HL60 cells assessed as accumulation at sub G1 phase at 2.5 uM after 24 hrs by propidium iodide-staining based FACS analysis (reference value: 2.6 %); assay type: functional; settings: HL-60; procedure, shortened: as §2
[11] = Cell cycle arrest in human HL60 cells assessed as accumulation at S phase at 2.5 uM after 24 hrs by propidium iodide-staining based FACS analysis (reference value: 48.9 %); assay type: functional; settings: HL-60; procedure, shortened: as §2
[12] = Cell cycle arrest in human HL60 cells assessed as accumulation at G0/G1 phase at 2.5 uM after 48 hrs by propidium iodide-staining based FACS analysis (reference value: 43.8 %); assay type: functional; settings: HL-60; procedure, shortened: as §2
[13] = Cell cycle arrest in human HL60 cells assessed as accumulation at S phase at 2.5 uM after 48 hrs by propidium iodide-staining based FACS analysis (reference value: 52.6 %); assay type: functional; settings: HL-60; procedure, shortened: as §2
[14] = Antiproliferative activity against human OVCAR8 cells after 24 to 72 hrs by MTS assay; assay type: functional, cell-based; settings: OVCAR-8
[15] = Antiproliferative activity against human SKOV3 cells after 24 to 72 hrs by MTS assay; assay type: functional, cell-based; settings: SK-OV-3
[16] = Antiproliferative activity against human MCF7 cells after 24 to 72 hrs by MTS assay; assay type: functional, cell-based
[17] = Antiproliferative activity against human HCT116 cells after 24 to 72 hrs by MTS assay; assay type: functional, cell-based; settings: HCT-116
[18] = Antiproliferative activity against human PC3 cells after 24 to 72 hrs by MTS assay; assay type: functional, cell-based; settings: PC-3
HL-60 [19] = assay: Antiproliferative activity against human HL60 cells at 7 uM after 24 hrs by viacount-reagent based FACS analysis
[20] = Cytotoxicity against human HL60 cells assessed as reduction in cell viability after 24 hrs by MTS assay; assay type: functional, cell-based; settings: HL-60, 24 h
KB [21] = assay: Induction of necrosis in human KB cells assessed as increase in LDH release at 7 uM after 24 to 48 hrs by fluorescence assay; assay type: functional, cell-based
HL60 (Homo sapiens) = assay: Effect on 24 hrs pretreated human HL60 cells assessed as reduction in endogenous GSH content at 7 uM measured for 60 mins by fluorescence assay; settings: HL-60

Row | SMILES | IC50 [1] | Ratio IC50 (KB [2]) | Ratio IC50 (HL-60 [3]) | IC50 [4] | IC50 [5] | Activity (HCT-116) | Activity (MRC5) | other results
1 | C=C(CC)C(=O)c1ccc(OCC(=O)NCCc2ccc(OP3(=O)OCCCO3)cc2)c(Cl)c1Cl | 1200 nM | 6.8 | 2.8 | 3400 nM | 500 nM | – | – | –
2 | C=C(CC)C(=O)c1ccc(OCC(=O)NCCc2ccc(OP(=O)(OCC)OCC)cc2)c(Cl)c1Cl | 1100 nM | 4 | 2.9 | 3200 nM | 800 nM | – | – | –
3 | CCC(C)C(=O)c1ccc(OCC(=O)NCCc2ccc(O)cc2)c(Cl)c1Cl (configuration not stated) | – | – | – | – | – | Active | Active | Activity [6]: 42.1%; Activity [7]: 2.2%; Activity [8]: 4.2%; Activity [9]: 7.9%; Activity [10]: 3.3%; Activity [11]: 46.7%; Activity [12]: 51.7%; Activity [13]: 41.9%
4 | C=C(CC)C(O)c1ccc(OCC(=O)NCCc2ccc(O)cc2)c(Cl)c1Cl (configuration not stated) | – | – | – | – | – | Active | Active | Activity [6]: 42.3%; Activity [7]: 0.6%; Activity [8]: 6.1%; Activity [9]: 5.2%; Activity [10]: 2%; Activity [11]: 50.5%; Activity [12]: 51.9%; Activity [13]: 41.5%
5 | C=C(CC)C(=O)c1ccc(OCC(=O)N2CCN(c3ccc(OP4(=O)OCCC(c5cccc(Cl)c5)O4)cc3)CC2)c(Cl)c1Cl (configuration not stated) | 900 nM | 21 | 8.7 | 7800 nM | 400 nM | – | – | –
6 | CCC(C)C(=O)c1ccc(OCC(=O)N2CCN(c3ccc(OC)cc3)CC2)c(Cl)c1Cl (configuration not stated) | – | – | – | – | – | Active | Active | –
7 | CCC(C)C(=O)c1ccc(OCC(=O)N2CCN(c3ccc(O)cc3)CC2)c(Cl)c1Cl (configuration not stated) | – | – | – | – | – | Active | Active | –
8 | C=C(CC)C(=O)c1ccc(OCC(=O)N2CCN(c3ccc(OP(=O)(OC)OC)cc3)CC2)c(Cl)c1Cl | 800 nM | 17 | 3.6 | 2900 nM | 170 nM | – | – | IC50 [14]: 1400 nM; IC50 [15]: 2200 nM; IC50 [16]: 500 nM; IC50 [17]: 800 nM; IC50 [18]: 1100 nM
9 | C=C(CC)C(=O)c1ccc(OCC(=O)NCCc2ccc(OP(=O)(OCC)OCC)c(OC)c2)c(Cl)c1Cl | 800 nM | 3.2 | 2.8 | 2300 nM | 700 nM | – | – | –
10 | C=C(CC)C(=O)c1ccc(OCC(=O)N2CCN(c3ccc(OP(=O)(OCC)OCC)cc3)CC2)c(Cl)c1Cl | 500 nM | 9.3 | 5.6 | 2800 nM | 300 nM | – | – | –
11 | C=C(CC)C(=O)c1ccc(OCC(=O)N2CCN(c3ccc(OC)cc3)CC2)c(Cl)c1Cl | 800 nM | 9 | 4.5 | 3600 nM | 400 nM | Active | Active | –
12 | C=C(CC)C(=O)c1ccc(OCC(=O)NCCc2ccc(OP3(=O)OCCC(c4cccc(Cl)c4)O3)cc2)c(Cl)c1Cl (configuration not stated) | 900 nM | 3.1 | 2.4 | 2200 nM | 700 nM | – | – | –
13 | C=C(CC)C(=O)c1ccc(OCC(=O)NCCc2ccc(OP(=O)(OC)OC)cc2)c(Cl)c1Cl | 1200 nM | 1.75 | 0.58 | 700 nM | 400 nM | – | – | IC50 [14]: 1500 nM; IC50 [15]: 2800 nM; IC50 [16]: 900 nM; IC50 [17]: 1500 nM; IC50 [18]: 800 nM
14 | C=C(CC)C(=O)c1ccc(OCC(=O)NCCc2ccc(O)c(OC)c2)c(Cl)c1Cl | 1600 nM | 5.6 | 2.8 | 4500 nM | 800 nM | Active | Active | Activity (HL-60 [19]): Active; IC50 [20]: 2600 nM; Activity (KB [21]): Active; GSH reduction activity (HL60 (Homo sapiens)): Active
